The record followed here is ChEMBL document CHEMBL3526116, “Toxicological evaluation of acyl glucuronides of nonsteroidal anti-inflammatory drugs using human embryonic kidney 293 cells stably expressing human UDP-glucuronosyltransferase and human hepatocytes” (Drug Metab Dispos, 2011).

Series [1] has as its system HEK293. In words: Cytotoxicity against HEK293 cells expressing UGT assessed as LDH leakage at 1 mM after 6 to 24 hrs by spectrophotometric analysis relative to total cell LDH level. The note with it: human, hek293, 1000 µM. The series is classed as ADME, cell-based. The gist of the method:
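Stable UGT-expressing or mock HEK293 lines in DMEM with 0.5% FBS, 2 x 10^4 cells/well, drug for 6, 12 or 24 h. LDH released into medium read at 490 nm (690 nm reference); percentage calculated against maximum release from control cells lysed with 1% Triton X-100.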

The subject of series [2] is HEK293. In words: Cytotoxicity against HEK293 cells expressing UGT1A3 assessed as decrease in cell viability by measuring intracellular ATP content at 1 mM by CellTiter-Glo luminescent assay. Type of series: ADME, cell-based. The note with it: human, hek293, 1000 µM; TDE = time-dependent effect. The gist of the method: (§1)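 UGT1A3 or UGT1A4 stable HEK293 cells, 2 x 10^4 cells/well in 0.1 mL DMEM with 0.5% FBS, drug for 6, 12 or 24 h. Viability from intracellular ATP via CellTiter-Glo luminescence, expressed as percent of control cells. Mean ± SD of triplicates.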

Series [3] has as its system Hepatocyte. The series can be described thus: Cytotoxicity against human hepatocytes assessed as decrease in cell viability by measuring intracellular ATP content at 1 mM measured at 6 hrs by CellTiter-Glo luminescent assay in absence of acyl glucuronidation inhibitor (-)-borneol. Type of series: cell-based. The note with it: 1000 µM. The gist of the method:
(§2)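 Human hepatocytes (pooled, cryopreserved), 2 × 10^4 cells/well on collagen in HCM with 0.5% FBS and 10 nM estradiol; 30-min preincubation ± 1 mM (-)-borneol, then drug 6 h. Intracellular ATP measured by CellTiter-Glo luminescence, percent of control cells. Triplicates, mean ± SD.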

Series [4] concerns HEK293. In words: Cytotoxicity against HEK293 cells expressing UGT assessed as decrease in cell viability at 1 mM measured up to 72 hrs by MTT assay. The note with it: human, hek293, 72 h, 1000 µM. Type of series: ADME, cell-based. Summed up:
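Mock and UGT1A3/UGT1A4 stable HEK293 cells given drug for up to 72 h; viability measured by WST-8-based MTT assay.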
In general terms: Tetrazolium assays rely on reduction of a dye to a coloured formazan, in cell work by metabolically active cells.

In series [5] the test system is HEK293. In words: Cytotoxicity against HEK293 cells expressing UGT1A4 assessed as decrease in cell viability at 1 mM by MTT assay. Type of series: ADME, cell-based. The note with it: human, hek293, 1000 µM; TDE = time-dependent effect.
In series [6] the test system is HEK293. The series can be described thus: Genotoxicity in HEK293 cells expressing UGT1A3 assessed as DNA strand breaks at 1 mM after 24 hrs by comet assay. Type of series: toxicity, cell-based. The note with it: human, hek293, 24 h, 1000 µM. The gist of the method:
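Alkaline comet assay: HEK/UGT1A3 cells seeded 24 h before, treated 24 h in DMEM with 0.5% FBS (vehicle 0.1% DMSO; MMS 0.1 mM positive control). Cells embedded in LMP agarose, lysed 1 h at 4°C at pH 10, unwound 30 min in NaOH/EDTA, electrophoresed 300 mA 20 min, ethidium-stained; tail moment scored on 150-180 comets over >3 experiments, median (IQR).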

Series [7] concerns HEK293. The series can be described thus: Cytotoxicity against HEK293 cells expressing UGT1A3 assessed as decrease in cell viability at 1 mM by MTT assay. Type of series: ADME, cell-based. The note with it: human, hek293, 1000 µM; TDE = time-dependent effect.
Series [8] relates to Hepatocyte. In words: Cellular uptake in human hepatocytes at 1 mM measured at 6 hrs by LC-MS/MS analysis in presence of acyl glucuronidation inhibitor (-)-borneol. Type of series: ADME, cell-based. The note with it: 1000 µM. Summed up:
(§3)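 Cryopreserved pooled human hepatocytes on collagen-coated wells, 2 × 10^5 cells/well in HCM medium with 0.5% FBS, preincubated 30 min with or without 1 mM (-)-borneol, then drug for 6 h; DMSO ≤0.2% final. Parent drug in cell fraction measured by LC-MS/MS after methanol/acetic acid extraction. Mean ± SD of triplicates.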

Series [9] deals with HEK293. In words: Cytotoxicity against mock transfected HEK293 cells assessed as decrease in cell viability by measuring intracellular ATP content at 1 mM by CellTiter-Glo luminescent assay. Type of series: cell-based. The note with it: human, hek293, 1000 µM; TDE = time-dependent effect. Summed up:
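Mock-transfected HEK293 cells seeded at 2 x 10^4 cells/well in DMEM with 0.5% FBS, drug added at once and incubated 6, 12 or 24 h. Viability read either by WST-8 (CCK-8) formazan absorbance at 450 nm or by intracellular ATP luminescence (CellTiter-Glo), as percent of control cells; mean ± SD of triplicates. Final DMSO ≤0.1%.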

The test system of series [10] is Hepatocyte. The series can be described thus: Cellular uptake in human hepatocytes at 1 mM measured at 6 hrs by LC-MS/MS analysis in absence of acyl glucuronidation inhibitor (-)-borneol. The series is classed as ADME, cell-based. The note with it: 1000 µM. Summed up: as §3
Series [11] relates to HEK293. The series can be described thus: Cytotoxicity against HEK293 cells expressing UGT1A4 assessed as decrease in cell viability by measuring intracellular ATP content at 1 mM by CellTiter-Glo luminescent assay. The note with it: human, hek293, 1000 µM; TDE = time-dependent effect. Type of series: ADME, cell-based. The gist of the method:
as §1

For series [12], the target named is T1, UDP-glucuronosyltransferase 1A3 (Homo sapiens, UniProt P35503).
T1 sequence (P35503 whole entry): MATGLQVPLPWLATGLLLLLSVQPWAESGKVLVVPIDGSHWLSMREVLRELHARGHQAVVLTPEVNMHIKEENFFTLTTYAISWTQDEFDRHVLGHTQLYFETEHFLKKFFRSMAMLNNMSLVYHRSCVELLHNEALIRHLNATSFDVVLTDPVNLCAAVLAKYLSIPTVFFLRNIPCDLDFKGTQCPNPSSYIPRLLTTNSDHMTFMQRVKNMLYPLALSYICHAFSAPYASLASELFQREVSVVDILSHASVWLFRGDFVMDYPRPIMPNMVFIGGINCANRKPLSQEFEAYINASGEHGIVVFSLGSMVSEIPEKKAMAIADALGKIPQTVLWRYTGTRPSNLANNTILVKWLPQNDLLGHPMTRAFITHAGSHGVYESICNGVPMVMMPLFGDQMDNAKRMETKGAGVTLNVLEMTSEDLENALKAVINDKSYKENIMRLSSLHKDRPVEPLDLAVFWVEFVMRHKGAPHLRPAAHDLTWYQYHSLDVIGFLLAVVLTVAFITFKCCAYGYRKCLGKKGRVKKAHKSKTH
In words: Activity of human UGT1A3 expressed in HEK293 cells assessed as enzyme-mediated ibuprofen acyl-beta-D-glucuronide formation at 1 mM measured at 24 hrs by LC-MS/MS analysis. Type of series: ADME, cell-based. The note with it: hek293, 24 h, 1000 µM. Summed up: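 HEK293 stably expressing human UGT1A3 (G418-selected), 2 x 10^5 cells/well in 1 mL DMEM with 0.5% FBS, exposed immediately to drug for 6, 12 or 24 h; DMSO ≤0.1% final. Cells and medium separated by centrifugation, cell fraction resuspended in PBS; aliquots mixed 1:1 with methanol/acetic acid (100:1), spun, supernatant analysed by LC-MS/MS. Triplicate determinations, mean ± SD.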

Series [13] deals with Hepatocyte. The series can be described thus: Cytotoxicity against human hepatocytes assessed as decrease in cell viability at 1 mM measured at 6 hrs […] in presence of acyl glucuronidation inhibitor (-)-borneol. Type of series: cell-based. The note with it: 1000 µM.
In series [14] the target is T2, UDP-glucuronosyltransferase 1A4 (Homo sapiens, UniProt P22310).
T2 sequence (P22310 whole entry): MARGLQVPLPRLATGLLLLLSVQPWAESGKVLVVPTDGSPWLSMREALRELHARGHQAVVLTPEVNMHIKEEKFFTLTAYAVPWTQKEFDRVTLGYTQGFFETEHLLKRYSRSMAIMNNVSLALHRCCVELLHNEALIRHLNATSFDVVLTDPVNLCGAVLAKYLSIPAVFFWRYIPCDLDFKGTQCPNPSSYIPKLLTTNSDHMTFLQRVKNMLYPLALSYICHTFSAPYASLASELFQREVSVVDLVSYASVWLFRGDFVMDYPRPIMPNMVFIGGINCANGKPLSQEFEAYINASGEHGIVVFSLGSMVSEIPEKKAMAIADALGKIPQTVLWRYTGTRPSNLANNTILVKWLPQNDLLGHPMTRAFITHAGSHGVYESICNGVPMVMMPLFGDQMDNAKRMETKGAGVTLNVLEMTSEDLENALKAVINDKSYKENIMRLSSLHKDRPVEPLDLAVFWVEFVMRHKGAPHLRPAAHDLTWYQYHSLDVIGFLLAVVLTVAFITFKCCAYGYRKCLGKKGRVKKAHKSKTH
In words: Activity of human UGT1A4 expressed in HEK293 cells assessed as enzyme-mediated ibuprofen acyl-beta-D-glucuronide formation at 1 mM measured at 24 hrs by LC-MS/MS analysis. Type of series: ADME, cell-based. The note with it: hek293, 24 h, 1000 µM. The gist of the method: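 HEK293 stably expressing human UGT1A4, 2 x 10^5 cells/well in DMEM with 0.5% FBS, drug exposure 6–24 h, DMSO ≤0.1% final. Acyl glucuronide in cell fraction and medium measured by LC-MS/MS after methanol/acetic acid (100:1) precipitation and centrifugation. Triplicate determinations.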

The test system of series [15] is HEK293. The series can be described thus: Cytotoxicity against mock transfected HEK293 cells assessed as decrease in cell viability at 1 mM by MTT assay. The note with it: human, hek293, 1000 µM; TDE = time-dependent effect. Type of series: cell-based.
Series [16] has as its system Hepatocyte. In words: Cytotoxicity against human hepatocytes assessed as decrease in cell viability by measuring intracellular ATP content at 1 mM measured at 6 hrs by CellTiter-Glo luminescent assay in presence of acyl glucuronidation inhibitor (-)-borneol. The series is classed as cell-based. The note with it: 1000 µM. The gist of the method:
as §2
A general note: In ATP-based viability assays light output follows the ATP content of the culture.

`CC(C)Cc1ccc(C(C)C(=O)O)cc1` (stereo unspecified) [IBUPROFEN]: the Activity in series [1] is on record as less than 5.4%; in series [2], “tde”; in series [3], “Toxic”; in series [4], “Non-toxic”; in series [5], “tde”; in series [6] it was “Non-toxic”. The Activity entry is on record as “tde” in [7]; “tde” in series [9]; “tde” in series [11]; “Toxic” in series [13]; “tde” in series [15]; “Toxic” in series [16]. Besides, the Drug uptake entry in [8] and in series [10] was “Active” throughout. The Drug metabolism result in series [12] is “metabolite_detected”; in [14], “metabolite_not_detected”.
